According to ChEMBL document CHEMBL1125557, “Dihydropyrimidine angiotensin II receptor antagonists” (J Med Chem, 1992):
Values joined by “and” are separate entries in the source; they are usually repeats but may differ in a detail not shown here. Equal entries are not always repeated.

Experiments:
[1] = target: T1, Type-1 angiotensin II receptor B (Rattus norvegicus, UniProt P29089); assay: Inhibition of [125I]- Sar,Ile8-angiotensin II binding to rat adrenal cortical membrane angiotensin II receptor
T1 sequence (P29089 whole entry): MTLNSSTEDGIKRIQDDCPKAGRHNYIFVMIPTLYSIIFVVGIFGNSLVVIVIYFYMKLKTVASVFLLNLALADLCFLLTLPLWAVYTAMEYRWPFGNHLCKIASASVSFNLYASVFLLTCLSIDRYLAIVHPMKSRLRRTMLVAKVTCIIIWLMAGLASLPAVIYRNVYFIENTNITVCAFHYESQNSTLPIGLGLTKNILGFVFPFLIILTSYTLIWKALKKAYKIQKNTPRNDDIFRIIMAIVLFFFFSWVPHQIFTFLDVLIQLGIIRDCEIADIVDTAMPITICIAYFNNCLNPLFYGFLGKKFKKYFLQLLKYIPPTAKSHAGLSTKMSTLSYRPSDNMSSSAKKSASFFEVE

[2] = species: Oryctolagus cuniculus; assay: In vitro functional potency by antagonism of angiotensin II induced contraction of isolated rabbit aorta
Outline: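 Isolated rabbit aorta contracted by angiotensin II; antagonism expressed as KB (nM, ±SEM).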

[3] = tested on: Rattus norvegicus; assay: In vivo antihypertensive activity against spontaneously hypertensive rats after oral administration of 10 uM/Kg dose between 0-6 hours; type: functional
Outline: (§1)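 Male SHR, surgically prepared, recovered 2 weeks on regular food and water. Low-NaCl diet from 5 days before testing; furosemide 2.5 mg/kg on 3 consecutive days before testing. Compounds given orally as agar suspension. Mean arterial pressure monitored for 24 h; maximum % fall in pressure per 6-h interval, n = 8-10.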

[4] = tested on: Rattus norvegicus; assay: In vivo antihypertensive activity against spontaneously hypertensive rats after oral administration of 10 uM/Kg dose between 12-18 hours; type: functional; outline: as §1
[5] = tested on: Rattus norvegicus; assay: In vivo antihypertensive activity against spontaneously hypertensive rats after oral administration of 10 uM/Kg dose between 18-24 hours; type: functional; outline: as §1
[6] = tested on: Rattus norvegicus; assay: In vivo antihypertensive activity against spontaneously hypertensive rats after oral administration of 10 uM/Kg dose between 6-12 hours; type: functional; outline: as §1
[7] = tested on: Rattus norvegicus; assay: In vivo antihypertensive activity against spontaneously hypertensive rats after oral administration of 30 umol/kg dose between 0-6 hours; type: functional; outline: as §1
[8] = tested on: Rattus norvegicus; assay: In vivo antihypertensive activity against spontaneously hypertensive rats after oral administration of 30 uM/Kg dose between 12-18 hours; type: functional; outline: as §1
[9] = tested on: Rattus norvegicus; assay: In vivo antihypertensive activity against spontaneously hypertensive rats after oral administration of 30 uM/Kg dose between 18-24 hours; type: functional; outline: as §1
[10] = tested on: Rattus norvegicus; assay: In vivo antihypertensive activity against spontaneously hypertensive rats after oral administration of 30 uM/Kg dose between 6-12 hours; type: functional; outline: as §1
[11] = tested on: Rattus norvegicus; assay: Compound was tested in vivo for antagonistic activity for the 50% inhibition of AII pressor response in male rats after intravenous administration; type: functional
Outline: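 Normotensive male rats received three doses of test agent iv, then AII challenge (100 ng/kg iv) 2 min later. ED50 (dose halving the AII pressor response) from simplex curve fit of log dose versus maximum percent inhibition; n = 4.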

[12] = tested on: Rattus norvegicus; assay: In vivo antihypertensive activity against spontaneously hypertensive rats after oral administration of 30 uM/Kg dose between 0-6 hours; type: functional; outline: as §1
[13] = tested on: Rattus norvegicus; assay: In vivo antihypertensive activity against spontaneously hypertensive rats after oral administration of 30 umol/kg dose between 6-12 hours; type: functional; outline: as §1
[14] = tested on: Rattus norvegicus; assay: In vivo antihypertensive activity against spontaneously hypertensive rats after oral administration of 10 umol/kg dose between 0-6 hours; type: functional; outline: as §1
[15] = tested on: Rattus norvegicus; assay: In vivo antihypertensive activity against spontaneously hypertensive rats after oral administration of 30 umol/kg dose between 12-18 hours; type: functional; outline: as §1
[16] = tested on: Rattus norvegicus; assay: In vivo antihypertensive activity against spontaneously hypertensive rats after oral administration of 30 umol/kg dose between 18-24 hours; type: functional; outline: as §1
[17] = tested on: Rattus norvegicus; assay: In vivo antihypertensive activity against spontaneously hypertensive rats after oral administration of 10 umol/kg dose between 6-12 hours; type: functional; outline: as §1

## CCCCC1=NC(Cl)=C(C(=O)OCC)C(C)N1Cc1ccc(-c2ccccc2-c2nnn[n-]2)cc1.[K+] (stereo unspecified)
[1]
  Ki: 8.3 nM
[2]; Oryctolagus cuniculus, Aorta
  Kb: 5.3 nM
[3]
  Decrease in blood pressure: 14%
[4]
  Decrease in blood pressure: 15%
[5]
  Decrease in blood pressure: 17%
[6]
  Decrease in blood pressure: 14%
[7]
  Decrease in blood pressure: 23%
[8]
  Decrease in blood pressure: 19%
[9]
  Decrease in blood pressure: 20%
[10]
  Decrease in blood pressure: 20%
[11]
  ED50: 1.65 µmol/kg

## CCCCC1=NC(C)=C(C(=O)OCC)C(C)N1Cc1ccc(-c2ccccc2C(=O)O)cc1 (stereo unspecified)
[1]
  Ki: 990 nM
[2]; Oryctolagus cuniculus, Aorta
  Kb: 660 nM

## CCCCc1nc(-c2ccccc2)c(C(=O)OCC)c(=O)n1Cc1ccc(-c2ccccc2C(=O)O)cc1
[1]
  Ki: 1600 nM
[2]; Oryctolagus cuniculus, Aorta
  Kb: 140 nM

## CCCCC1=NC(c2ccccc2)=C(C(=O)OCC)C(C)N1Cc1ccc(-c2ccccc2C(=O)O)cc1 (stereo unspecified)
[1]
  Ki: 850 nM
[2]; Oryctolagus cuniculus, Aorta
  Kb: 630 nM

## CCCCC1=NC(C)(C)C(C(=O)OCC)=C(Cl)N1Cc1ccc(-c2ccccc2C(=O)O)cc1
[1]
  Ki: 58 nM
[2]; Oryctolagus cuniculus, Aorta
  Kb: 23 nM

## CCCCc1nc(C)c(C(=O)OCC)c(=O)n1Cc1ccc(-c2ccccc2C(=O)O)cc1
[1]
  Ki: 150 nM
[2]; Oryctolagus cuniculus, Aorta
  Kb: 95 nM

## CCCCC1=NC(C)(C)C(C(=O)OCC)=C(Cl)N1Cc1ccc(-c2ccccc2-c2nn[nH]n2)cc1
[1]
  Ki: 1.1 nM
[2]; Oryctolagus cuniculus, Aorta
  Kb: 24 nM
[12]
  Decrease in blood pressure: 5%
[8]
  Decrease in blood pressure: 4%
[9]
  Decrease in blood pressure: 2%
[10]
  Decrease in blood pressure: 3%
[11]
  ED50: 2.4 µmol/kg

## CCCCc1ncc(C(=O)OCC)c(=O)n1Cc1ccc(-c2ccccc2C(=O)O)cc1
[1]
  Ki: 82 nM
[2]; Oryctolagus cuniculus, Aorta
  Kb: 610 nM

## CCCCC1=NC(Cl)=C(C(=O)OCC)C(C)N1Cc1ccc(-c2ccccc2C(=O)O)cc1 (stereo unspecified)
[1]
  Ki: 41 nM
[2]; Oryctolagus cuniculus, Aorta
  Kb: 70 nM

## CCCCC1=NC(Cl)=C(C(=O)OCC)C(c2ccccc2)N1Cc1ccc(-c2ccccc2C(=O)O)cc1 (stereo unspecified)
[2]; Oryctolagus cuniculus, Aorta
  Kb: 1000 nM

## CCCCC1=NC(Cl)=C(C(=O)O)C(C)N1Cc1ccc(-c2ccccc2-c2nn[nH]n2)cc1 (stereo unspecified)
[1]
  Ki: 1 nM
[2]; Oryctolagus cuniculus, Aorta
  Kb: 0.45 nM
[12]
  Decrease in blood pressure: 8%
[8]
  Decrease in blood pressure: 2%
[9]
  Decrease in blood pressure: 1%
[10]
  Decrease in blood pressure: 0%
[11]
  ED50: 0.076 µmol/kg

## CCCCC1=NC(c2ccc(Cl)cc2)=C(C(=O)OCC)C(C)N1Cc1ccc(-c2ccccc2C(=O)O)cc1 (stereo unspecified)
[1]
  Ki: 190 nM
[2]; Oryctolagus cuniculus, Aorta
  Kb: 520 nM

## CCCCc1nc(Cl)c(CO)n1Cc1ccc(-c2ccccc2-c2nnn[n-]2)cc1.[K+] [LOSARTAN POTASSIUM]
[2]
  Kb: 2.6 nM
[7]
  Decrease in blood pressure: 31%
[11]
  ED50: 1.8 µmol/kg
[13]
  Decrease in blood pressure: 35%
[14]
  Decrease in blood pressure: 13%
[15]
  Decrease in blood pressure: 37% and 22%
[16]
  Decrease in blood pressure: 38% and 24%
[17]
  Decrease in blood pressure: 20%

## CCCCc1nc(Cl)c(CO)n1Cc1ccc(-c2ccccc2-c2nnn[nH]2)cc1 [LOSARTAN]
[2]
  Kb: 86 nM
